Measurements published in paper PMC7745752 (The Journal of General Physiology, 2020).
Residue numbers refer to the chain shown, from its start.

Columns and labels:
[1] = target: T1, TRPV3 E682Q/E689Q/D727N (QQN) (Mus musculus, UniProt Q8K424, D727N/E682Q/E689Q); experiment: cell-based Ca2+ assay
T1 sequence (Q8K424 1-791 E682Q/E689Q/D727N): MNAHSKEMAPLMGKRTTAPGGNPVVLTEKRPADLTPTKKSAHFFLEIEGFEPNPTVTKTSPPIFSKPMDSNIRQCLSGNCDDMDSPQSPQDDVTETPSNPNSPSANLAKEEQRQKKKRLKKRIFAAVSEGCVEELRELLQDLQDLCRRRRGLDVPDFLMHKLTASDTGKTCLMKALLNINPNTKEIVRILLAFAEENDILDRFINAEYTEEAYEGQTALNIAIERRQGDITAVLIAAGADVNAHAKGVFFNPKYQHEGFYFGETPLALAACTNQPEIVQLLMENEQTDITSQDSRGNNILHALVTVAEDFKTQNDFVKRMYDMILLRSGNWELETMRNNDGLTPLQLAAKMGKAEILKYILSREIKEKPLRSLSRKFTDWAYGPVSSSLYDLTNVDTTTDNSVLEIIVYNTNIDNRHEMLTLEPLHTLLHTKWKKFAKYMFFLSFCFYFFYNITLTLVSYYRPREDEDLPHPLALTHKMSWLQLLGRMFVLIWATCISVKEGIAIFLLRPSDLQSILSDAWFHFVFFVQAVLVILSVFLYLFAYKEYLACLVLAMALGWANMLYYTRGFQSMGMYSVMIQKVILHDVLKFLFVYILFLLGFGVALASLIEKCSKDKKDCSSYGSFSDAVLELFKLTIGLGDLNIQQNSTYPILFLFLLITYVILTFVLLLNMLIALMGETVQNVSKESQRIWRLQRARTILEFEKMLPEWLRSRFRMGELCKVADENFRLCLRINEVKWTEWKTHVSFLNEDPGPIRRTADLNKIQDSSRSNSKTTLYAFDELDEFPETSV
Summary of the method: (§1)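 Mouse TRPV3 (WT or mutant) was transfected into HEK293 cells in 96-well plates. Cells were loaded with 5 µM Fluo-4/AM, 0.02% Pluronic F-127 and 0.1% BSA in HEPES ECS (pH 7.4) at 37°C for 60 min, with 2 mM probenecid throughout. 2-APB was added once per well in ECS, or in Mes acidic solution giving final pH 5.6. AUC was normalized to the plate maximum, and EC50 at each pH came from a Hill fit.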

TRPV3 E682Q/D727N = target: T2, TRPV3 E682Q/D727N (Mus musculus, UniProt Q8K424, D727N/E682Q); experiment: cell-based Ca2+ assay
T2 sequence (Q8K424 1-791 E682Q/D727N): T1 sequence (Q8K424 1-791 E682Q/E689Q/D727N) with Q689E
Summary of the method: (§2)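 Ca2+ plate assay with FlexStation in HEK293 cells transiently expressing mutant mouse TRPV3. Fluo-4/AM loading was 5 µM for 60 min at 37°C in pH 7.4 ECS with probenecid; cells were then washed. Agonist was delivered robotically at varied concentrations, each well dosed once. Read-out was ex 494/em 525 nm at 0.67 Hz. AUC was normalized to the plate maximum, and EC50 was obtained by Hill fitting.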

TRPV3 E689Q/D727N = target: T3, TRPV3 E689Q/D727N (Mus musculus, UniProt Q8K424, D727N/E689Q); experiment: cell-based Ca2+ assay
T3 sequence (Q8K424 1-791 E689Q/D727N): T1 sequence (Q8K424 1-791 E682Q/E689Q/D727N) with Q682E
Summary of the method: as §2

[2] = target: T1, TRPV3 E682Q/E689Q/D727N (QQN); experiment: whole-cell voltage-clamp recording in transfected HEK293 cells; format: cell-based
WT mouse TRPV3 [3] = target: T4, WT mouse TRPV3 (Mus musculus, UniProt Q8K424); experiment: whole-cell voltage-clamp recording in transfected HEK293 cells; format: cell-based; details: 300 µM carvacrol; for repeated stimulations needed to approach the maximal response: 30-s applications
T4 sequence (Q8K424 1-791): T1 sequence (Q8K424 1-791 E682Q/E689Q/D727N) with Q682E, Q689E, N727D
Summary of the method: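 Sensitization by intracellular pH: 300 µM carvacrol was applied repeatedly in whole-cell mode to HEK293 cells expressing mouse TRPV3. External solution was pH 7.4, nominally Ca2+-free. pHi was set to 7.2, 6.5 or 6.0 by CsCl/EGTA pipette solutions. The stimulation reaching maximal response was noted. Temperature was 22–24°C.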

WT mouse TRPV3 [4] = target: T4, WT mouse TRPV3; experiment: cell-based Ca2+ assay; details: pH 7.4 vs pH 5.6
Summary of the method: as §1

TRPV3 E631A = target: T5, TRPV3 E631A (Mus musculus, UniProt Q8K424, E631A); experiment: whole-cell voltage-clamp recording in transfected HEK293 cells; format: cell-based; details: n = 3
T5 sequence (Q8K424 1-791 E631A): T1 sequence (Q8K424 1-791 E682Q/E689Q/D727N) with E631A, Q682E, Q689E, N727D
Summary of the method: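 Whole-cell clamp at 22–24°C of HEK293 cells transiently expressing mutant mouse TRPV3. Pipette: 140 mM CsCl, 1 EGTA, pH 7.2. Bath: nominally Ca2+-free. 30 µM 2-APB was perfused at pHe 7.4, then in pH 5.0 Mes-buffered solution. Ramps ran −100 to +100 mV over 200 ms every second from 0 mV holding. Current ratio pHe 5.0/7.4 was taken at ±100 mV.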

[5] = test system: TRPV3 C-terminal double and triple mutants (E682Q, E689Q, D727N combinations); experiment: cell-based Ca2+ assay; set-up: species or system mouse; details: pH 7.4 vs pH 5.6
Summary of the method: as §1

| Structure (SMILES) | EC50 [1] | EC50 (TRPV3 E682Q/D727N) | EC50 (TRPV3 E689Q/D727N) | stimulation at which the highest level of response was reached ([2]; 300 µM carvacrol, 30-s applications, pHi 7.2, external pH 7.4) | repeated stimulations needed to approach the maximal response (WT mouse TRPV3 [3]; pHi 6.0, external pH 7.4) | repeated stimulations needed to approach the maximal response (WT mouse TRPV3 [3]; pHi 7.2, external pH 7.4) | decrease of carvacrol-evoked TRPV3 current by pH 5.5 compared with pH 7.4 (WT mouse TRPV3 [3]; presensitized cells, +80 mV, nominally Ca2+-free bath) | ratio for 2-APB EC50 values obtained at pH 7.4 and pH 5.6 ([1]; pH 7.4 vs pH 5.6) | ratio for 2-APB EC50 values obtained at pH 7.4 and pH 5.6 (WT mouse TRPV3 [4]) | 5.0:7.4 pH ratio of 2-APB-evoked current (TRPV3 E631A; +100 mV) | 5.0:7.4 pH ratio of 2-APB-evoked current (TRPV3 E631A; −100 mV) | delay in current development after the addition of 2-APB ([2]; 5 µM 2-APB, pHe 6.5, nominally Ca2+-free bath) | ratio for 2-APB EC50 values obtained at pH 7.4 and pH 5.6 [5] |
| --- | --- | --- | --- | --- | --- | --- | --- | --- | --- | --- | --- | --- | --- |
| Cc1ccc(C(C)C)cc1O [carvacrol] | 119 ± 7.6 µM | 197 ± 7.8 µM | 60.2 ± 3.2 µM | first stimulation | five | ~14 | ~50% | – | – | – | – | – | – |
| NCCOB(c1ccccc1)c1ccccc1 [2-APB, 2-aminoethoxydiphenyl borate] | – | – | – | – | – | – | – | 0.92 | ~15 | 0.98 ± 0.09 | 1.02 ± 0.03 | ~30 s | < 4.6 |
